Hits are enriched below; roughly 2.2% of the tested compounds scored in any of these assays.
Ecoli rRNA inh: inhibits bacterial ribosomal RNA function over humanized ribosomes. AID 720706. GFP signal change (wild-type ribosome), % (test concentration not listed). E. coli WT GFP vs humanized-ribosome RFP mutants, fluorescence, 24 h; hits give low values; DMSO median 0, no signal -100. 350,000 compounds, 1.6% hits;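 active means significant combined selectivity score with lowered wild-type GFP, culture density cut under 30%, mutant RFP and density less affected; inactive means any of these conditions unmet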
PglD DTNB: PglD (C. jejuni) enzyme inhibition | purified PglD enzyme, DTNB colorimetric CoA detection | AID 602405 | 360,000 compounds, 0.098% hits | inhibition, % at 12.5 µM; in the data active means inhibition above about 16%, passing the limit was not always enough
Cneo AK release: Cryptococcus neoformans lysis via adenylate kinase release | C. neoformans lysis, adenylate kinase release luminescence, 4 h; normalised: neutral wells 0, clomiphene wells 100 | lysis activity, % at 15 µM | AID 651654 | 360,000 compounds, 0.2% hits;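 active means mean lysis activity across replicates of at least 80%, whatever share of replicates individually reach that level; inactive means mean lysis activity below 80%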
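Material: C. neoformans cells | Amount: Yeast cell density of 5 × 10^6 cells/mL | Medium: Fresh YPD growth medium | Dosing: Single dose | Times: Static 4 h at 37 °C with compound, 1 h detection | Detection: AK luminescence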
Yeast superoxide: caloric restriction mimetics inhibiting age-related superoxide in yeast; S. cerevisiae aged cells, superoxide DHE fluorescence; hits give low values; superoxide response (% of plate mean), % at 10 µM; 330,000 compounds, 0.18% hits;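 active means superoxide response under a set limit, about three screen SD below normal, cut at about 65% in these data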;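 further: yeast aged for seven days with compound at 30 °C before DHE staining; 100% = average MFI of all compound-treated wells on the plate with controls excluded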
Mot1-301 SUMO: inhibitors of SUMOylation pathway: yeast Mot1-301 growth rescue. S. cerevisiae Mot1-301 growth rescue, ATP luminescence, 38.5C; percent above DMSO median, 100 means doubled. growth rescue, % at 18.8 µM. 320,000 compounds, 1% hits. AID 2716;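 active means every valid replicate shows activation above 250% relative to neutral control wells; inactive means the rest, any valid replicate at or below 250%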;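 further: OY570 slx delta 5 strain wells were the positive control but not used for scaling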
* marks the source's active call; other numbers are inactive results; i = inactive; nt = no result given.

SMILES | Ecoli rRNA inh | PglD DTNB | Cneo AK release | Yeast superoxide | Mot1-301 SUMO
CN(C)CCCNC(=O)[C@@H]1[C@@H](CO)[C@@H]2Cn3c(ccc(-c4cccc(C(=O)N(C)C)c4)c3=O)[C@H]1N2 | 0 | 1 | 41 | nt | nt
CCCNC(=O)Nc1ccc2c(c1)OC[C@@H](C)N(C(=O)C1CCCC1)C[C@@H](C)[C@H](OC)CN(C)C2=O | 1 | nt | nt | nt | nt
O=C(Nc1ccc(S(=O)(=O)N2CCCC2)cc1)c1ccc(OCC2CCCO2)cc1 (stereo not given) | -20* | 2 | 2 | 123 | -2
Cc1cccc(N2C(=O)CN(Cc3ccccc3)C2=S)c1 | -14* | 8 | -6 | 103 | -11
CN(C[C@H]1N[C@@H](CO)[C@H]1c1ccc(-c2cccc(F)c2)cc1)S(C)(=O)=O | 0 | 3 | 99* | nt | nt
O=[N+]([O-])c1nn(-c2ccc(Cl)cc2)n(O)c1=NCc1cccnc1 | -19* | -3 | 1 | 104 | 1
COc1cccc(S(=O)(=O)N[C@H]2CC[C@H](CCN)O[C@@H]2CO)c1 | 1 | 6 | -9 | nt | nt
Cc1ccc(S(=O)(=O)Nc2ccc3c(c2)CC(=O)N([C@H](C)CO)C[C@H](C)[C@H](CN(C)S(C)(=O)=O)O3)cc1 | 2 | 1 | 0 | nt | nt
NC(=O)C1CCN(C2=C(NS(=O)(=O)c3ccc(Cl)cc3)C(=O)c3ccccc3C2=O)CC1 | -21* | nt | nt | 151 | -9
CCCS(=O)(=O)C(=C1NCCO1)S(=O)(=O)CCC | nt | nt | -18 | 100 | 351*
Cc1ccccc1NS(=O)(=O)c1cccc2nonc12 | 3 | -1 | 3 | 125 | -11
Cc1cc(=O)[nH]c(N/N=C/CCc2ccccc2)n1 | -27* | nt | nt | 88 | -10
CC(C)N(C)Cc1cn(C)nc1-c1ccc(Oc2ccccc2)cc1 | -6 | 1 | 0 | 110 | i
C[C@H]1CN([C@@H](C)CO)C(=O)c2cccc(NC(=O)Nc3ccc4c(c3)OCO4)c2O[C@H]1CN(C)C(=O)Nc1ccc2c(c1)OCO2 | -5 | 2 | -9 | nt | nt
CCOc1ccc(NS(=O)(=O)c2ccc(C(=O)N3CCN(c4ncccn4)CC3)cc2)cc1 | -23* | nt | nt | 101 | 29
N#C/C(=C\c1ccc(Cl)cc1)C(=O)NC1CC1 | 7 | nt | nt | 89 | 6
CC1=NC(=O)C(N=Nc2cccc(C(=O)O)c2)N1c1ccccc1 (stereo not given) | -31* | nt | nt | 105 | -12
C[C@H](CO)N1C[C@H](C)[C@@H](CN(C)C(=O)c2ccncc2)OCCCC[C@H](C)Oc2ccc(NC(=O)Cc3ccccc3)cc2C1=O | -2 | -1 | 102* | nt | nt
O=C(COC(=O)c1cccc(NS(=O)(=O)c2ccc(F)c(F)c2)c1)NC(=O)NC1CCCC1 | -36* | nt | nt | 101 | 200
CCOc1ccccc1N1CCN(C(=O)CCCc2nc3ccccc3s2)CC1 | -30* | nt | nt | 94 | 1
CC1CC(CC(=O)Nc2nc(-c3ccccc3)cs2)C(=O)O1 (stereo not given) | -24* | -1 | 0 | 117 | 6
CCOC(=O)C(=O)NNc1ccc(Cl)cc1 | 8 | nt | nt | 113 | 201
CCc1ccc(/C=C2\SC(=S)N(CCCC(=O)NCCCN3CCOCC3)C2=O)cc1 | -27* | -9 | 2 | nt | nt
CCc1cccc(NC(=O)Cn2c3[n+](c4ccc(C(F)(F)F)cc42)CCCCC3)c1 | -45* | nt | nt | 85 | 82
CCCC(=O)NC(c1ccc(OC)cc1)c1c(O)ccc2ccccc12 (stereo not given) | -27* | 4 | -1 | 82 | -21
SMILES | Ecoli rRNA inh | PglD DTNB | Cneo AK release | Yeast superoxide | Mot1-301 SUMO
Cc1noc(C)c1S(=O)(=O)N(C)C[C@H]1Oc2ccc(NC(=O)NC3CCCCC3)cc2CC(=O)N([C@@H](C)CO)C[C@@H]1C | -1 | -2 | -1 | nt | nt
Oc1ccc2ccccc2c1N=Nc1ccccc1F | 13 | 1 | -4 | 88 | 4
CCCCCC(=O)NCC(C)NC(=O)CCCCC (stereo not given) | nt | nt | nt | 89 | 486*
C[C@H]1CN([C@@H](C)CO)C(=O)c2cc(NC(=O)C3CC3)ccc2O[C@H]1CN(C)Cc1ccncc1 | 0 | 0 | 0 | nt | nt
Cc1[nH]c2ccccc2c1CCNC(=O)c1c(N)no[n+]1[O-] | -21* | nt | nt | 102 | 8
c1ccc(-c2nc3c4ccccc4ccn3c2CN2CCOCC2)cc1 | -29* | 2 | -5 | 88 | 3
O=C(c1cc2cc(F)ccc2[nH]1)N1CCN(Cc2ccc3c(c2)OCO3)CC1 | -40* | 1 | -4 | 97 | 19
Cc1ccc(CNCC(=O)Nc2ccc(C)cc2Br)cc1 | -34 | nt | nt | 101 | 30
O=C(c1ccc(N2CCCC2)c([N+](=O)[O-])c1)N1CCc2ccccc2C1 | -23 | nt | nt | 98 | -4
Cc1ccc(Cl)cc1N1CCN(S(=O)(=O)c2ccc3[nH]c(=O)c(=O)[nH]c3c2)CC1 | -29* | -2 | -2 | 101 | 12
Cc1nn(-c2ccccc2)c(-c2ccccc2[N+](=O)[O-])c1C(=O)O | -7 | 9 | -1 | 114 | 294*
Cc1ccc(NC(=S)NCc2ccc(Cl)cc2)c(OC(F)F)c1 | -67 | -2 | 344* | 120 | 13
CCCNc1nc(N2CCCC2)nc(N2CCCC2)n1 | -21* | -3 | 0 | 93 | -20
O=C(CSc1ccc(-c2cccnc2)nn1)N1CCCc2ccccc21 | -23* | nt | nt | 100 | 0
CO[C@@H]1CN(C)C(=O)c2ccc(NC(=O)Nc3ccccc3)cc2OC[C@H](C)N(C(C)=O)C[C@H]1C | 0 | -1 | 119* | nt | nt
N=c1c2c(n(Cc3ccc(F)cc3)c3c1CCC3)CCCC2 | -31* | nt | nt | 96 | nt
O=C(C[C@@H]1C[C@H]2c3cc(NC(=O)c4ccc5c(c4)OCO5)ccc3O[C@H]2[C@H](CO)O1)NCc1cccc(F)c1 | -9 | 0 | -17 | nt | nt
CCCNC(=O)C[C@@H]1C[C@H]2c3cc(NC(=O)c4cccnc4)ccc3O[C@H]2[C@@H](CO)O1 | 2 | 5 | -2 | nt | nt
C[C@@H]1CN([C@@H](C)CO)S(=O)(=O)c2ccc(-c3cncnc3)cc2O[C@@H]1CN(C)C | 1 | 1 | 2 | nt | nt
C[C@@H]1CCCCO[C@@H](CN(C)C(=O)c2ccccc2)[C@H](C)CN([C@@H](C)CO)C(=O)c2cc(NC(=O)c3ccccc3)ccc2O1 | -21* | 1 | -1 | nt | nt
COc1ccc(NC(=O)Nc2ccc3c(c2)C(=O)N([C@@H](C)CO)C[C@H](C)[C@H](CN(C)S(=O)(=O)c2cn(C)cn2)OCCCC[C@@H](C)O3)cc1 | 2 | -2 | -2 | nt | nt
Cc1ccccc1-c1ccc([C@H]2[C@@H](CO)N3C(=O)CN(C(=O)c4cccnc4)C[C@H]23)cc1 | -2 | nt | nt | nt | nt
O=C(O)c1cc(S(=O)(=O)N2CCCCCC2)ccc1Cl | nt | -4 | -5 | 90 | 55
O=C(Nc1ccc(F)cc1)Nc1ccc2c(c1)[C@H]1C[C@@H](CC(=O)N3CCCCC3)O[C@@H](CO)[C@H]1O2 | -6 | 1 | 43 | nt | nt

Assay outcomes as filed in PubChem BioAssay.
